The values below come from ChEMBL document CHEMBL1123734, “Resolution, absolute stereochemistry, and enantioselective activity of nomifensine and hexahydro-1H-indeno[1,2-b]pyridines” (J Med Chem, 1987).

For data set [1], the system named is Mus musculus. Nature of the data set: Antidepressant potential was assessed by the prevention of tetrabenazine-induced ptosis in mice by intraperitoneal administration. It is filed as functional.
In data set [2] the test system is Mus musculus. Briefly: (§1) Lethal dose (toxicity) was determined by intraperitoneal administration in mice. It is filed as organism-based. Particulars: in vivo, ip. The essentials: (§2)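 Male NMRI mice (SPF-71, KF), 20-30 g, randomly assigned to groups of 10. Compounds were dissolved in 1% methylcellulose and given intraperitoneally at 10 mL/kg body weight.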
The species named for data set [3] is Rattus norvegicus. Briefly: In vitro inhibition of [14C]norepinephrine uptake into rat hypothalamus. It is filed as functional, organism-based.
Data set [4] is filed under the species Rattus norvegicus. Nature of the data set: In vitro inhibition of [3H]dopamine uptake into rat corpus striatum. It is filed as functional, organism-based.
The subject of data set [5] is Mus musculus. Nature of the data set: Antidepressant potential was assessed by the potentiation of yohimbine-induced toxicity in mice by intraperitoneal administration. In kind it is functional. The gist of the method:
(§3)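 Male NMRI mice (SPF-71, KF), 20-30 g, were randomized into groups of 10. Compounds were dissolved in 1% methylcellulose, dosed at 10 mL/kg, and given ip 30 min before yohimbine hydrochloride (20 mg/kg sc). Deaths were counted after 18 h. ED50 was the dose at which 50% of animals died.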

Data set [6] is described as follows: as §1. In kind it is organism-based. The conditions noted are these: mouse, in vivo, ip. The essentials: as §2
For data set [7], the species on record is Rattus norvegicus. Briefly: In vitro inhibition of [3H]5-HT uptake into rat whole brain. It is filed as functional, organism-based.
Data set [8] in a line: (§4) Lethal dose (toxicity) was determined by intraperitoneal administration in mice. It is filed as organism-based. The conditions noted are these: mouse, in vivo, ip. The gist of the method: as §2
Data set [9] deals with Mus musculus. Briefly: Antidepressant potential was assessed by the prevention of tetrabenazine-induced ptosis in mice by intraperitoneal administration. In kind it is functional. The essentials: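 Male NMRI mice (SPF-71, KF), 20-30 g, randomly assigned to groups of 10. Compounds dissolved in 1% methylcellulose and given ip at 10 mL/kg body weight. Ptosis procedure follows an earlier cited method.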

The test system of data set [10] is Mus musculus. Briefly: Antidepressant potential was assessed by the potentiation of yohimbine-induced toxicity in mice by intraperitoneal administration. It is filed as functional. The gist of the method: as §3
Data set [11] concerns Mus musculus. The data set is described as §4. It is filed as organism-based. The conditions noted are these: in vivo, ip. The essentials: as §2
Data set [12] relates to Mus musculus. Nature of the data set: Antidepressant potential was assessed by the prevention of tetrabenazine-induced ptosis in mice by intraperitoneal administration; Inactive. In kind it is functional. Particulars: ip.
Data set [13] concerns Mus musculus. Nature of the data set: Antidepressant potential was assessed by the potentiation of yohimbine-induced toxicity in mice by intraperitoneal administration; Inactive. In kind it is functional. The conditions noted are these: ip. The gist of the method: as §3
Setting [14] is: Mus musculus, ip, read-out: ED50.

SMILES strings stand for the structures. “And” between values parts separate entries of the source, which are not always exact repeats. Equal entries are not always repeated.

`Nc1ccc([C@H]2c3ccccc3[C@@H]3NCCC[C@H]23)cc1` (racemic): the values for the median effective dose (ED50) with Mus musculus [1] and with Mus musculus [5] were 0.044 mg/kg and 0.06 mg/kg, respectively. The same compound displayed an LD50 in the data set with Mus musculus [2] of 37 mg/kg. Also, the concentration for half-maximal inhibition (IC50) in the data set listed under Rattus norvegicus [3] came to 18 nM; in the data set filed under Rattus norvegicus [4], 44 nM.
As to `Nc1ccc([C@H]2c3ccccc3[C@@H]3NCCC[C@H]23)cc1`, the figures for the LD50 in data set [6] and in data set [8] were 43 mg/kg and 78 mg/kg, respectively. Moreover, the IC50 was more than 10000 nM in the data set filed under Rattus norvegicus [7] (Rattus norvegicus, 1 h); 5 nM and 15 nM in the data set filed under Rattus norvegicus [3]; 20 nM and 50 nM in the data set listed under Rattus norvegicus [4]. For the same compound, the ED50 in the data set on Mus musculus [5] is 0.07 mg/kg and 0.15 mg/kg.
As for `CN1Cc2c(N)cccc2C(c2ccccc2)C1` (stereo in doubt; (-)) [NOMIFENSINE], the LD50 in the data set on Mus musculus [2] was found to be 170 mg/kg. Further, the median effective dose (ED50) in the data set on Mus musculus [5] was determined as 20.2 mg/kg.
For `CN1Cc2c(N)cccc2C(c2ccccc2)C1` (stereo in doubt; (+)) [NOMIFENSINE], in that order: 49.5 mg/kg and 0.55 mg/kg.
Take `CN1CCC[C@@H]2[C@@H](c3ccccc3)c3ccccc3[C@@H]21` (racemic): the half-maximal inhibitory concentration (IC50) in the data set filed under Rattus norvegicus [7] worked out at 10000 nM; in the data set filed under Rattus norvegicus [3], 120 nM; in the data set filed under Rattus norvegicus [4], 100 nM. Further, the 50% effective dose (ED50) is 0.4 mg/kg with Mus musculus [9] (setting [14]) and 1.3 mg/kg in the data set on Mus musculus [10] (setting [14]). In [8], the LD50 turned out to be 46.7 mg/kg.
Compound `CN1Cc2c(N)cccc2C(c2ccccc2)C1` (racemic) [NOMIFENSINE] registered an LD50 with Mus musculus [2] of 141 mg/kg. In addition, the 50% effective dose (ED50) in the data set on Mus musculus [5] was 1.1 mg/kg.
`CCCN1CCC[C@@H]2[C@@H](c3ccccc3)c3ccccc3[C@@H]21` (racemic): the IC50 is more than 10000 nM in the data set listed under Rattus norvegicus [7], 410 nM in the data set listed under Rattus norvegicus [3] and 110 nM in the data set listed under Rattus norvegicus [4]. Further, the ED50 stood at 0.8 mg/kg in the data set with Mus musculus [9] and 3.5 mg/kg in the data set with Mus musculus [10]. In the data set with Mus musculus [11], this compound displayed an LD50 of 57 mg/kg.
For `CCCN1CCC[C@@H]2[C@@H](c3ccccc3)c3ccccc3[C@@H]21`, the IC50 in the data set listed under Rattus norvegicus [7] is more than 10000 nM; in the data set listed under Rattus norvegicus [3], 36 nM and 200 nM; in the data set listed under Rattus norvegicus [4] it was 40 nM and 200 nM. Also, the ED50 was 5 mg/kg in the data set with Mus musculus [12], 0.4 mg/kg in the data set on Mus musculus [9] (setting [14]), 1.2 mg/kg in the data set with Mus musculus [10] and 5 mg/kg with Mus musculus [13]. In addition, the figures for the 50% lethal dose (LD50) (in the data set with Mus musculus [11]; in [8]) were 35 mg/kg and 39 mg/kg, respectively.
Regarding `CN1CCC[C@@H]2[C@@H](c3ccccc3)c3ccccc3[C@@H]21`, the median effective dose (ED50) is 10 mg/kg in the data set on Mus musculus [12], 0.37 mg/kg with Mus musculus [9], 0.86 mg/kg in the data set with Mus musculus [10] and 5 mg/kg with Mus musculus [13]. The concentration for half-maximal inhibition (IC50) in the data set filed under Rattus norvegicus [3] is 500 nM and 60 nM; in the data set filed under Rattus norvegicus [4], 300 nM. Further, the LD50 in the data set on Mus musculus [11] was 72 mg/kg and 91 mg/kg.

A word on the ED50: it is the midpoint of the dose-response relation. By LD50 is commonly meant the dose expected to kill half of the subjects tested. Low values mean a more toxic substance, high ones a less toxic substance. Broadly, the IC50 is the point on the concentration scale where inhibition reaches its midpoint. A lower IC50 goes with greater potency in that assay.
